Shown are actives, neighbours in structure and some others; about 2% of the full set was active somewhere.
SIAE inh: inhibitors of human sialic acid acetylesterase SIAE | SIAE FP-Rh probe binding, fluorescence polarization | inhibition, % at 9.66 µM | hit rate 0.69% among 370,000;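 active = inhibition above a cutoff: mean of compounds within the control limits plus 3 SD of those, cut at about 17% in these data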
TCR CD3 inh: blocks the human TCR-CD3 interaction; hit rate 0.37% among 360,000; inhibition, % at 9.4 µM; TAMRA-labeled TCR probe fluorescence, biochemical; AID 651800; in the data active = inhibition above about 19%;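 note: recombinant mutant TCR 2C K166C tagged with TAMRA read by polarization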
TDP2 inh: TDP2 (human) inhibition, absorbance primary screen | recombinant TDP2, T5PNP hydrolysis, p-nitrophenol absorbance 415 nm | inhibition, % at 12.8 µM | hit rate 0.34% among 370,000 | AID 720702;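 active = inhibition above the mean of all tested compounds plus 3 SD, set per campaign, cut at about 25% in these data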
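System – recombinant human TDP2 · Amount – 120 nM TDP2 per well · Buffer or medium – Mg2+-containing Tris-HCl buffer, pH 7.5 · Reagent – T5PNP substrate, 5 mM · Dosing – 12.8 µM single point, 1% DMSO · Incubation – 2 h at 37 °C · Measured by – epi absorbance · Read-out basis – percent inhibition · Benchmarks – high control without enzyme, low control DMSO plus TDP2 · Repeats – singlicate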
mABHD4 FP: inhibitors of mouse ABHD4; AID 720543; Q8VD66; inhibition, % at 8.92 µM; hit rate 0.54% among 370,000; purified mABHD4, FP-Rh probe fluorescence polarization;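 active = inhibition exceeding the mean over every tested compound plus 3 SD, cut at about 30% in these data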
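system = mouse ABHD4 enzyme, wild type | medium = HEPES pH 7.0, NaCl, Pluronic buffer | also added = FP-Rh probe | incubation = Enzyme–compound pre-incubation 45 min, then probe 60 min, both 25 °C | technique = fluorescence polarization, excitation 525 nm, emission 598 nm, BODIPY TMR filters | controls = S159A mutant high control, sample median low control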
HTRA1 inhibitor: inhibitors of human serine peptidase HTRA1; inhibition, % at 5.96 µM; Q92743; AID 504803; recombinant HTRA1, FP-rhodamine activity-based probe, fluorescence polarization; hit rate 0.5% among 340,000; in the data active = inhibition above about 36%
PAD4 inh: blocks human protein arginine deiminase 4 | recombinant PAD4, RCA probe fluorescence polarization | hit rate 0.41% among 330,000 | inhibition, % at 6.36 µM | Q9UM07;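 active = percent inhibition above a cutoff equal to the mean of all tested compounds plus 3 SD, cut at about 15% in these data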
Target sequence (Q9UM07 whole entry, looked up): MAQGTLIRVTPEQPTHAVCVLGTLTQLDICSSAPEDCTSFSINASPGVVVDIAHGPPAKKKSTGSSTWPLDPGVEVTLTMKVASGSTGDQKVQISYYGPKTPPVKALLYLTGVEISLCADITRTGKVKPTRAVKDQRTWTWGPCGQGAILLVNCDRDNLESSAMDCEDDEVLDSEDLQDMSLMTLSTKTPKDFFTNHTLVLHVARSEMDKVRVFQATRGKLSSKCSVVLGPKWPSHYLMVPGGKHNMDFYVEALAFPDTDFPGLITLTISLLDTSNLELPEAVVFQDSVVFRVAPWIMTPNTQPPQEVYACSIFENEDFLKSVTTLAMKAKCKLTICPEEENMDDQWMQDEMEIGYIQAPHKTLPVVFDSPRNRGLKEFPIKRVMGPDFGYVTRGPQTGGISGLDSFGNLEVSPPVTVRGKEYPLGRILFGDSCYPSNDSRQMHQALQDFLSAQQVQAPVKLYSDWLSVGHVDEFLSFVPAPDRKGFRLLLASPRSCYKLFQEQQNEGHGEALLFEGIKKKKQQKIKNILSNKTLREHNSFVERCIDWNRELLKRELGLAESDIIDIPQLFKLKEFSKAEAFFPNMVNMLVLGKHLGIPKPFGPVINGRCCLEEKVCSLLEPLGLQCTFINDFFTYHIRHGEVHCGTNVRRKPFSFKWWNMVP
mABHD4 conf: ABHD4 (mouse) inhibition, FP confirmation; inhibition, % at 8.92 µM; hit rate 55% among 1,800; shares compounds with mABHD4 FP; AID 720658; purified mABHD4, FP-Rh probe fluorescence polarization;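 active = mean inhibition across replicates above the hit cutoff set in the primary screen, cut at about 30% in these data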
Of the large screens only hits and unclear results are named; the others gave an inactive call (follow-up assays come after a bar, where shown).

COC(=O)C1=C(C)N(Cc2cccc(C(F)(F)F)c2)C(=NCc2ccc3c(c2)OCO3)NC1c1ccc(F)cc1 (centres undefined)	mABHD4 FP 44 (no result: HTRA1 inhibitor, PAD4 inh) | mABHD4 conf 30
CCN(CC)C(=O)C1=C(C)N(CCC2=CCCCC2)C(=O)C(CC(=O)NCCc2ccccn2)C1 (centres undefined)	none (no result: PAD4 inh)
COc1cc(/C=N/Nc2cccc3cccnc23)cc(OC)c1O	mABHD4 FP 32 | mABHD4 conf 33
CNc1ncnc2c1ncn2[C@H]1CN(CCc2ccccc2)C[C@@H](CO)O1	none (no result: HTRA1 inhibitor, PAD4 inh)
Cc1ccc2[nH]c3c(NCc4ccccc4)ncnc3c2c1	SIAE inh 24, mABHD4 FP 41 (no result: HTRA1 inhibitor, PAD4 inh) | mABHD4 conf inactive
C/C(=N\NC(=O)c1ccccc1)c1ccc(N2CCOCC2)cc1	mABHD4 FP 71 | mABHD4 conf inactive
C/C=C(/C)C(=O)Nc1cccc(C2=NOC3(C2)C[C@H](C(N)=O)N(C(=O)c2ccccc2)C3)c1 (some centres undefined)	none
Cc1cc(NCCCCCCCNc2cc(C)nc3cc([N+](=O)[O-])ccc23)c2ccc([N+](=O)[O-])cc2n1	mABHD4 FP 32 (no result: PAD4 inh) | mABHD4 conf 40
C=C(C)C(=O)N1CC2(CC(c3cccc(NC(=O)CC(c4ccccc4)c4ccccc4)c3)=NO2)C[C@H]1C(N)=O (some centres undefined)	none
O=C(NNC(=O)c1ccc2ccccc2c1)Nc1ccc(F)cc1	none
O=C(CCCN1C(=O)C(c2ccccc2)Oc2cccnc21)NCc1ccccc1F (centres undefined)	none
Cc1cc(C(=O)O)ccc1-c1ccc(/C=C2\NC(=O)N(Cc3ccc(F)cc3)C2=O)o1	mABHD4 FP 30 | mABHD4 conf 78
CC(NC(=O)Cc1ccccc1[N+](=O)[O-])c1ccccc1 (centres undefined)	none (no result: HTRA1 inhibitor)
Cc1ccc(NC(=O)NCc2ccccn2)cc1	none
COc1ccc(-c2c(C(=O)c3ccc(Br)cc3)[nH]c(N)c2C(=O)NCCc2c[nH]c3ccccc23)cc1OC	mABHD4 FP 33 (no result: HTRA1 inhibitor, PAD4 inh) | mABHD4 conf inactive
COC(=O)CNC(=O)C1Nc2ccc(OC(F)(F)F)cc2C2C=CCC12 (centres undefined)	mABHD4 FP 47 | mABHD4 conf inactive
Cc1cccc(NC(=O)CSc2nc(N)cc(N)n2)c1	none
O=C(Nc1ccccc1)Nc1nc2ncccn2c1-c1ccc(F)cc1	none (no result: TCR CD3 inh, HTRA1 inhibitor, PAD4 inh)
O=C(NC(Cc1c[nH]c2ccccc12)C(=O)Nc1ccc(OC(F)(F)F)cc1)c1cccs1 (centres undefined)	none
O=C(O)C1Cn2c(nc3c(c2=O)C2(CCCC2)Cc2ccccc2-3)S1 (centres undefined)	mABHD4 FP 42 | mABHD4 conf 42
COC(=O)C1=C(C)N(Cc2cccc(C(F)(F)F)c2)C(=NCc2ccc(OC)cc2)NC1c1cccc(C(F)(F)F)c1 (centres undefined)	mABHD4 FP 31 (no result: HTRA1 inhibitor, PAD4 inh) | mABHD4 conf 41
CC(C)C(=O)N1CCCC1(C)C(=O)NCc1ccccn1 (centres undefined)	none (no result: HTRA1 inhibitor, PAD4 inh)
CC(C)Oc1ccc(-c2csc(N3CCC(C(N)=O)CC3)n2)cc1	none (no result: TCR CD3 inh, HTRA1 inhibitor, PAD4 inh)
Cc1nn(Cc2ccccc2)c2c1C(c1cccc(Cl)c1)C(C#N)=C(N)O2 (centres undefined)	mABHD4 FP 54 | mABHD4 conf 41
COCCCNc1cc(C)nc2ccccc12	none
COCCNC(=O)C1Nc2ccc(C(F)(F)F)cc2C2C=CCC12 (centres undefined)	mABHD4 FP 33 | mABHD4 conf inactive
C[C@H](CO)N1C[C@H](C)[C@@H](CN(C)S(=O)(=O)c2cccs2)Oc2ccc(NC(=O)Nc3ccc4c(c3)OCO4)cc2C1=O	none
CC(=O)C1=C(C)NC2=C(C(=O)c3ccccc32)C1c1ccccc1 (centres undefined)	mABHD4 FP 41 | mABHD4 conf 83
CC(C)(C)c1nnc(SCC(=O)Nc2ccc(N3CCCCC3)cc2)n1N	none
COc1ccc(NC(=O)CCNC(=O)N2CC(=O)Nc3ccccc32)c(OC)c1	none
N#CCC(=O)NNc1c([N+](=O)[O-])cc(C(F)(F)F)cc1[N+](=O)[O-]	mABHD4 FP 43 (no result: HTRA1 inhibitor) | mABHD4 conf inactive
COc1ccccc1C(=O)COC(=O)Cn1c(C)csc1=O	none
O=C(O)c1ccc(N/N=C/c2cn(Cc3ccc(F)cc3)c3ccccc23)cc1	mABHD4 FP 50 | mABHD4 conf 55
Cc1cc2ccccn2c1C(=O)c1ccc(NN)c([N+](=O)[O-])c1	mABHD4 FP 33 | mABHD4 conf inactive
CC(C)(C)NC(=O)C(c1cccc2ccccc12)n1c(=O)c(-c2ccco2)nc2ccccc21 (centres undefined)	none (no result: HTRA1 inhibitor, PAD4 inh)
O=C(CSc1nc2ccccc2c(=O)[nH]1)Nc1ccc([N+](=O)[O-])cc1	none
O=C(CNC(=O)c1ccc(Br)o1)NNC(=O)c1n[nH]c(=O)c2ccccc12	none
C#CCN1CC(N(C)CCOC(=O)c2cccs2)CS1(=O)=O (centres undefined)	none (no result: TCR CD3 inh, HTRA1 inhibitor, PAD4 inh)
COc1ccccc1CNC(=O)C[C@@H]1C[C@H]2c3cc(N(C)C)ccc3O[C@H]2[C@H](CO)O1	none (no result: PAD4 inh)
CC(c1ccc(F)cc1)n1cc(S(=O)(=O)N2CCCC2)ccc1=O (centres undefined)	none
C[C@H](CO)N1C[C@H](C)[C@H](CN(C)C(=O)Nc2ccc(F)cc2)OCc2cnnn2CCCC1=O	none (no result: PAD4 inh)
OC(CNCCC1C=Nc2ccccc21)Cn1c2ccc(Cl)cc2c2cc(Cl)ccc21 (centres undefined)	SIAE inh 27, mABHD4 FP 34 | mABHD4 conf 44
COc1ccc(/C=N/Nc2snc(SC)c2C#N)cc1OC	mABHD4 FP 35 | mABHD4 conf 34
c1ccc2c(-c3ccc(OCCN4CCCCC4)cc3)c(-c3ccsc3)sc2c1	mABHD4 FP 40 | mABHD4 conf inactive
Cc1ccn2c(NC3CCCCC3)c(-c3cccc(-c4cccc(Cl)c4)c3)nc2c1	mABHD4 FP 38 | mABHD4 conf 54
CC(C)OC(=O)CSc1nnc(-c2cnccn2)n1C	mABHD4 FP 116 | mABHD4 conf inactive
C[C@H](NS(=O)(=O)c1ccc([N+](=O)[O-])cc1)C(=O)NCCNC(=O)[C@@H](C)NS(=O)(=O)c1ccc([N+](=O)[O-])cc1	none (no result: TCR CD3 inh, HTRA1 inhibitor, PAD4 inh)
CCN(Cc1ccccc1)C(=O)COC(=O)c1cc(S(=O)(=O)Nc2ccccc2OC)ccc1O	mABHD4 FP 31 | mABHD4 conf 44
CC(=O)NC(C)c1cc(F)c2cccnc2c1O (centres undefined)	none
Cc1cccc(NC(=O)CSc2nnc(-c3ccco3)c(-c3ccco3)n2)c1	mABHD4 FP 44 (no result: PAD4 inh) | mABHD4 conf 44
C=CCSC1=N/C(=C\c2cc(OCC)c(OC(C)=O)c([N+](=O)[O-])c2)C(=O)S1	mABHD4 FP 37 | mABHD4 conf 85
C/C(=N\Nc1nc(C)cc(C)n1)c1ccc(N2CCOCC2)cc1	none
COc1cc(-n2nc(C)c3c2OC(N)=C(C#N)C3c2ccccc2)c(Cl)c(Br)c1O (centres undefined)	TDP2 inh 48, mABHD4 FP 30, PAD4 inh 26 | mABHD4 conf 40
COc1cc([N+](=O)[O-])cc(/C=N/NC(=O)C(C)Nc2cccc3ccccc23)c1O (centres undefined)	mABHD4 FP 33 | mABHD4 conf 39
COC(=O)C1=C(C)N(Cc2ccc(C(F)(F)F)cc2)C(=NCc2ccccc2)NC1c1cccc(F)c1 (centres undefined)	mABHD4 FP 34 (no result: HTRA1 inhibitor, PAD4 inh) | mABHD4 conf 46
